pIC50: −log10 of the molar value. Activity calls are given as the source filed them. The calls are words filed in the database; no cut-off is given here.
How the values were obtained:
[1] = test system: HeLa; assay: Induction of apoptosis in human HeLa cells at 0.62 to 5 uM after 24 to 48 hrs by Annexin V/FITC staining-based flow cytometry; assay type: functional, cell-based
Method in brief: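 HeLa cells treated 24 or 48 h at indicated concentrations, then stained with annexin-V-FITC plus PI; flow cytometry with 488 nm excitation, 525 and 585 nm emission; live, early/late apoptotic and necrotic populations distinguished; means of three independent experiments.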

[2] = test system: MCF7; assay: Cytotoxicity against human MCF7 cells assessed as growth inhibition after 72 hrs by MTT assay; assay type: functional, cell-based; conditions: MCF7, 72 h
[3] = target: Tubulin (Homo sapiens) (UniProt P68371+Q9H4B7+P0DPH7+P68366+Q13509+Q71U36+P04350+Q3ZCM7+P07437+P68363+Q9BQE3+Q6PEY2+Q13885+Q9BVA1+Q9BUF5); assay: Inhibition of tubulin polymerization in human HeLa cells assessed as microtubule disruption at 2.5 to 5 uM after 24 hrs by immunofluorescence microscopy relative to untreated control; assay type: cell-based
Method in brief: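 HeLa cells exposed 24 h to 2.5 or 5.0 μM versus untreated; fixed in cold 4% formaldehyde 15 min, stained with anti-β-tubulin monoclonal (1:1000) and Alexa secondary (1:2000), DAPI counterstain; imaged by confocal microscopy at 20×.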

[4] = Selectivity ratio of IC50 for human resting PBMC to IC50 for human Jurkat cells; assay type: ADME, cell-based; conditions: resting PBMC versus Jurkat cells, read-out: Ratio IC50
[5] = test system: CCRF-CEM; assay: Resistance ratio of IC50 for human CEM/VBL100 cells to IC50 for human CEM cells; assay type: functional
Method in brief: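 Ratio of IC50 in resistant line to IC50 in parental line (CEMVbl-100/CEM; LoVoDoxo/LoVo), each IC50 from 72 h MTT dose–response curves, ≥3 independent experiments.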

[6] = target: Tubulin (Bos taurus) (UniProt Q6B856+Q862L2+Q862F3); assay: Inhibition of bovine brain tubulin polymerization at 20 uM by turbidimetry
Method in brief: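 Purified bovine brain tubulin (10 μM) preincubated with compound in glutamate buffer at 30 °C, cooled to 0 °C, GTP added, then warmed to 30 °C in cuvettes; assembly followed turbidimetrically; concentrations up to 20 μM.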

[7] = test system: HT-29; assay: Cytotoxicity against human HT-29 cells assessed as growth inhibition after 72 hrs by MTT assay; assay type: functional, cell-based; conditions: HT-29, 72 h
[8] = test system: CCRF-CEM; assay: Cytotoxicity against human CEM cells assessed as growth inhibition after 72 hrs by MTT assay; assay type: functional, cell-based
[9] = test system: LoVo; assay: Cytotoxicity against human LoVo cells assessed as growth inhibition after 72 hrs by MTT assay; assay type: functional, cell-based
[10] = test system: HeLa; assay: Cytotoxicity against human HeLa cells assessed as growth inhibition after 72 hrs by MTT assay; assay type: functional, cell-based
[11] = test system: PBMC; assay: Cytotoxicity against human resting PBMC assessed as growth inhibition after 72 hrs by MTT assay; assay type: cell-based
Method in brief: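 Healthy-donor PBMC from Lymphoprep gradient, rested overnight in RPMI-1640/10% FBS; non-adherent cells at 5 × 10^5 cells/mL without PHA, treated 72 h with varying concentrations; viability by MTT; IC50 mean ± SEM, three separate experiments.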

[12] = Cytotoxicity against human LoVo/DX cells assessed as growth inhibition after 72 hrs by MTT assay; assay type: functional, cell-based
[13] = test system: Jurkat; assay: Cytotoxicity against human Jurkat cells assessed as growth inhibition after 72 hrs by MTT assay; assay type: functional, cell-based
[14] = test system: HeLa; assay: Induction of apoptosis in human HeLa cells assessed as PARP cleavage after 24 to 48 hrs by Western blotting analysis; assay type: functional, cell-based
Method in brief: (§1)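 HeLa cells treated at indicated concentrations and times; washed in cold PBS, lysed 30 min at 0 °C, cleared at 15 000 × g; 20 μg protein resolved on 7.5–15% gradient SDS-PAGE, blotted to PVDF, primary antibodies 2 h room temperature, peroxidase secondary 60 min, ECL detection; β-actin reprobe for loading.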

[15] = test system: HeLa; assay: Induction of apoptosis in human HeLa cells assessed as mitochondrial depolarization at 1 to 5 uM after 12 hrs by JC-1 staining-based flow cytometry; assay type: functional, cell-based
[16] = test system: HeLa; assay: Induction of apoptosis in human HeLa cells assessed as increase in Bak protein expression at 1 to 2.5 uM after 24 to 48 hrs by Western blotting analysis; assay type: functional, cell-based
[17] = test system: PBMC; assay: Cytotoxicity against human PHA-stimulated PBMC assessed as growth inhibition after 72 hrs by MTT assay; assay type: functional, cell-based
[18] = test system: HeLa; assay: Induction of apoptosis in human HeLa cells assessed as increase in Bid protein expression at 1 uM after 24 hrs by Western blotting analysis; assay type: functional, cell-based
[19] = test system: HeLa; assay: Induction of apoptosis in human HeLa cells assessed as PARP cleavage at 1 to 2.5 uM by Western blotting analysis; assay type: functional, cell-based; conditions: TDE = time-dependent effect; method in brief: as §1
[20] = Cytotoxicity against human CEM/VBL100 cells assessed as growth inhibition after 72 hrs by MTT assay; assay type: functional, cell-based; conditions: CEM/VBL100, 72 h
[21] = test system: HeLa; assay: Induction of DNA damage in human HeLa cells assessed as increase in gammaH2A.X protein expression at 1 to 2.5 uM after 24 hrs by Western blotting analysis; assay type: functional, cell-based
[22] = Selectivity ratio of IC50 for human resting PBMC to IC50 for human CEM cells; assay type: ADME, cell-based, CCRF-CEM; conditions: resting PBMC versus CEM cells, read-out: Ratio IC50
[23] = test system: HeLa; assay: Induction of apoptosis in human HeLa cells assessed as GSH depletion at 1 to 2.5 uM after 24 hrs by CMFDA staining-based flow cytometry in presence of N-acetylcysteine; assay type: functional, cell-based
Method in brief: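 HeLa cells treated 24 h with compound, alone or with 100 μM NAC; harvested and loaded with 5 μM CMFDA, 30 min at 37 °C; intracellular GSH read as CMFDA fluorescence by flow cytometry; means ± SEM.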

[24] = test system: HeLa; assay: Induction of apoptosis in human HeLa cells assessed as caspase-3 activation after 24 to 48 hrs by Western blotting analysis; assay type: functional, cell-based; method in brief: as §1
[25] = test system: HeLa; assay: Induction of apoptosis in human HeLa cells assessed as cell viability at 2.5 uM after 48 hrs by MTT assay in presence of dithiothreitol; assay type: functional, cell-based
Method in brief: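 HeLa cells exposed to 2.5 μM compound for 48 h with scavengers (NAC 100 μM, GSH 1 mM or DTT 1 mM, among others); viability by MTT; means ± SEM of four independent experiments, Student's t-test.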

[26] = test system: HeLa; assay: Induction of apoptosis in human HeLa cells assessed as reduction in Mcl-1 protein expression at 2.5 uM after 48 hrs by Western blotting analysis; assay type: functional, cell-based; method in brief: as §1
[27] = test system: HeLa; assay: Induction of apoptosis in human HeLa cells assessed as caspase-8 activation at 1 to 2.5 uM after 24 to 48 hrs by Western blotting analysis; assay type: functional, cell-based; method in brief: as §1
[28] = test system: HeLa; assay: Induction of apoptosis in human HeLa cells assessed as increase in Bax protein expression at 1 to 2.5 uM after 24 to 48 hrs by Western blotting analysis; assay type: functional, cell-based
[29] = test system: HeLa; assay: Cell cycle arrest in human HeLa cells assessed as reduction in S phase after 24 hrs by propidium iodide staining-based flow cytometry; assay type: functional
Method in brief: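 HeLa cells in exponential growth (2.5 × 10^5) treated 24 h at various concentrations; ethanol-fixed (70%, ice-cold), lysed with RNase A/0.1% Triton X-100, PI-stained; DNA content by flow cytometry, phase percentages from DNA histograms.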

With `C=C(Br)C(=O)Nc1ccc(/C=C/C(=O)Nc2cc(OC)c(OC)c(OC)c2)cc1` the Activity [1] was “Active”, the pIC50 [2] was 5.52 and the inhibition [3] was “inactive”. The selectivity ratio [4] was 10, the “Ratio IC50” value [5] was 0.6 and the inhibition [6] was “inactive”. For the same compound, the pIC50 [7] was 5.43, the pIC50 [8] was 7.60 and the pIC50 [9] was 5.68. It also gave a pIC50 [10] of 6.31, a pIC50 [11] of 5.46 and a pIC50 [12] of 5.86. The pIC50 [13] was 6.39, the Activity [14] was “Dose-dependent effect” and the Activity [15] was “Active”. For the same compound, the Activity [16] was “inactive”, the pIC50 [17] was 6.62 and the Activity [18] was “inactive”. The Activity [19] was “tde”, the pIC50 [20] was 7.82 and the Activity [21] was “Active”. For the same compound, the selectivity ratio [22] was 10, the Activity [23] was “inactive” and the Activity [24] was “Dose-dependent effect”. The Activity [25] was “inactive”, the Activity [26] was “Active” and the Activity [27] was “Active”. For the same compound, the Activity [28] was “inactive” and the Activity [29] was “Active”.
